Assay outcomes (PubChem BioAssay)
The list is not random: actives were taken first. Their share in the collection is about 3.7%.
ROMK primary: ROMK potassium channel modulators, primary screen, cell-based, thallium flux, MLSMR library; Tet-inducible ROMK, thallium flux fluorescence; actives lie on both sides; B-score at 10 µM; 130,000 tested, 2% active; AID 1918, 2009;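 active = signal ratio slope over the read window, or its plate-corrected B-score, at least 3 SD from the plate mean, either direction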;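 note: B-score of the F/F0 ratio slope over 7 to 12 s after thallium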
KCC2 mod: KCC2 cotransporter modulators, thallium flux, primary screen, cell-based, HEK293 KCC2, FluoZin-2 fluorescence, MLSMR. Solute carrier family 12 member 5 (Homo sapiens), Q9H2X9. KCC2 cells, thallium flux FluoZin-2 fluorescence. B-score of Tl+ flux slope (higher = more flux/activation; lower = inhibition) at 10 µM. 190,000 tested, 2.2% active. AID 1456, 2008;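 active = thallium flux slope and its plate-corrected score both differing from the plate sample mean at a set confidence after two filtering rounds, in either direction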;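 note: slope of fluorescence scaled to starting intensity during 10 to 20 s after thallium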
Target sequence (Q9H2X9 whole entry, looked up): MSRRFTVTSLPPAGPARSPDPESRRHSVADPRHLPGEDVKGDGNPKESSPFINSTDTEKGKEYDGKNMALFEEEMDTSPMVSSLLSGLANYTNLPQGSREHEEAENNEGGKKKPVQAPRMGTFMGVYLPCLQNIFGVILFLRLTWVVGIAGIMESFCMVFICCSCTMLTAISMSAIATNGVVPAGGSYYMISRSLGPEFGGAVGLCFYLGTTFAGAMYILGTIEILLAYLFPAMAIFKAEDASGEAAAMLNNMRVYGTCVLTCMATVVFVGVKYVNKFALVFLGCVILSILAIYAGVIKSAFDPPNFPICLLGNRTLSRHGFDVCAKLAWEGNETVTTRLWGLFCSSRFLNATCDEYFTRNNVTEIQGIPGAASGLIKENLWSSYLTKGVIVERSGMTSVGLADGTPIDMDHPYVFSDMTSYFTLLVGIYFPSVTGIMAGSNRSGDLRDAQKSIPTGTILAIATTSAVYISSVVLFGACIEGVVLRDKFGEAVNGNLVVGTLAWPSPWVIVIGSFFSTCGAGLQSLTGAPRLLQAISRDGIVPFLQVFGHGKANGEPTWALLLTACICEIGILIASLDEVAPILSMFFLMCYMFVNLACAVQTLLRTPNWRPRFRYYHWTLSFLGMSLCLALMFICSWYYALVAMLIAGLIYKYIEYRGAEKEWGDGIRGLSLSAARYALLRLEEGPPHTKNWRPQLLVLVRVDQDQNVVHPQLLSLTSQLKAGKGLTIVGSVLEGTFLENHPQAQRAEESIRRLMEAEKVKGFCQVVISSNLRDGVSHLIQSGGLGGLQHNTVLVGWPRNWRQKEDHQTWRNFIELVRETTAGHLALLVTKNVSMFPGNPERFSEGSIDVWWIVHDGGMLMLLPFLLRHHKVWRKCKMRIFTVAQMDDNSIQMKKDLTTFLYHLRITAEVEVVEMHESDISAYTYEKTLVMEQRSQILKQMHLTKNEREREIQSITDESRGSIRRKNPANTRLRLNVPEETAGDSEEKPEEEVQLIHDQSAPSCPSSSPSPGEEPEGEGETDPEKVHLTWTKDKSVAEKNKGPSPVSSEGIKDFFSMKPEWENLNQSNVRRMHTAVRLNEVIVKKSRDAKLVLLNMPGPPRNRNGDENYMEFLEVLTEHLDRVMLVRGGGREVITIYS
MT stabilize HCS: microtubule stabilizers in HeLa cells, primary screen, imaging, high-content imaging; % tubulin-high responders, % at 10 µM; AID 2205, 2009; 200,000 tested, 0.83% active; HeLa tubulin immunostaining HCS, 24 h; share of cells brighter than vehicle mean+2SD;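 active = plate Z-score above 3 for both tubulin-high and condensed-nucleus cell shares, with cell loss under 80%, at 10 µM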;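 note: anti alpha tubulin signal scored within the nucleus-defined area of each cell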
bCat nuc transl: modulators of beta-catenin nuclear translocation, primary screen, imaging, HeLa cells, immunofluorescence, high-content. nuclear translocation activity, % at 5 µM. 190,000 tested, 0.3% active. AID 1665, 2009;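 active = nuclear translocation activity above 50% at 5 µM, with a well cell count of 50 or more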;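 note: per-cell ratio of nuclear to cytoplasmic median beta-catenin stain intensity; plate controls were DMSO negative control for no effect and GSK-3 inhibitor IX positive control for full effect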
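System: HeLa cells, endogenous beta-catenin; compound dosing: 5 µM primary single dose, 0.1% DMSO, 0.02–20 µM confirmation series; incubation: 24 h compound exposure at 37°C, 5% CO2; signal: beta-catenin immunofluorescence imaging with DAPI; evaluation: % activation, nuclear-to-cytoplasmic median beta-catenin signal ratio per cell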
Redox H2O2 prof: compounds producing H2O2 with reducing agent – biochemical, NIH compound library profiling, artefact control for MLSCN library redox annotation, primary screen | DTT-dependent redox cycling H2O2, phenol red/HRP absorbance; 100% = 100 µM peroxide control, 0% = buffer | activation, % at 10 µM | 200,000 tested, 0.03% active | AID 878, 2007;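 active = activation of at least 50% relative to the plate's high and low controls in the primary single-dose screen; inactive = activation below 50%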;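 note: compound incubated with DTT at 0.8 mM final as the reducing agent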
An asterisk follows results filed as active; / = not tested or not shown.

SMILES	ROMK primary	KCC2 mod	MT stabilize HCS	bCat nuc transl	Redox H2O2 prof
CCOc1ccc2c(c1)c(N=NC(=N)N)c(O)n2C	/	0.27	8	5	0
O=C(N/N=C/C=C/c1ccc(Br)cc1)C(O)c1ccccc1 (configuration not stated)	/	1.1	2	-3	0
O=C(C1=C[C@@H](c2csc3ccccc23)C[C@@H](OCc2ccc(CO)cc2)O1)N1CCN(Cc2ccc3c(c2)OCO3)CC1	/	-0.35	22*	49	4
COc1cc(S(=O)(=O)N2CCN=C2c2ccccc2)ccc1F	/	-0.38	44*	/	2
CCOC(=O)c1c(NC(=S)NCCc2ccccc2)sc2c1CC(C(C)C)OC2 (configuration not stated)	/	8.9*	5	-3	1
CC(=O)N1c2ccc3ccccc3c2C2C=CCC2C1c1ccc(Br)cc1 (configuration not stated)	-0.012	-0.58	3	3	0
COc1ccc(N(C)C2=NS(=O)(=O)c3ccccc32)cc1	0.26	0.23	49*	28	2
CCOC(=O)c1[nH]c(C)c(CN(C(C)=O)c2ccc(OCC)cc2)c1C	0.31	-0.62	20*	5	-1
N#CC1=C(SCC(=O)Nc2ccc(C(=O)O)cc2)NC(=O)CC1c1ccco1 (configuration not stated)	/	0.54	/	-1	/
O=C(CCNC(=O)Cn1ccc2ccccc2c1=O)NCCN1CCN(c2ccccc2F)CC1	/	0.0089	3	/	-4
NC(=O)/C(=C\c1ccccc1)NC(=O)c1ccc(NC(=O)c2ccccc2)cc1	/	-0.044	/	0	/
N#C/C(=C\c1ccccc1[N+](=O)[O-])C(=O)Nc1ccc(S(N)(=O)=O)cc1	/	1.6	/	-1	/
O=C(OCC(=O)c1c[nH]c2ccccc12)c1cc(Br)ccc1O	0.059	0.33	2	0	0
Cn1c(C(=O)Nc2ccc3c(c2)OCO3)cc2c(=O)n(C)c3ccccc3c21	/	0.0015	3	0	0
COc1cc2c(cc1OC)C(C)N(C(=O)c1cccs1)CC2 (configuration not stated)	0.84	0.016	24*	0	-3
O=C(CSC(=S)N1CCCCC1)Nc1ncc2c(n1)CCCC2=O	/	1.4	/	0	/
N#C/C(=C(/O)COC(=O)c1ccc(C#N)cc1)c1nc2ccccc2s1	-1.6	-2.7	3	/	0
CCn1cc(CNC(=O)CCSc2nc(-c3ccco3)cc(C(F)(F)F)n2)cn1	2	-0.62	43*	-1	1
COc1cc(C2CC(=O)N(c3ccc(C)cc3)C(=O)C2)cc(OC)c1OC	1.9	1.2	/	75*	/
COCCCN=C1NN=C(c2cc(C)n(-c3ccccc3F)c2C)CS1	1.7	-1.2	19*	92*	1
CCCNC(=O)NC(=O)COC(=O)c1ccc(S(=O)(=O)N(C)c2ccccc2OC)cc1	1.4	-1.1	15*	-3	-3
O=C(/C=C/c1ccc(Cl)cc1)NC(=S)NN1CCCCC1c1cccnc1 (configuration not stated)	/	6.2*	2	-1	0
O=C(NC(=S)N1CCCCC1)c1cccs1	0.9	0.56	2	-1	-1
Fc1ccc(C(c2nnnn2Cc2cccs2)N2CCN(C3CCCCC3)CC2)cc1 (configuration not stated)	-5.7*	0.29	4	-5	2
Cc1cc([N+](=O)[O-])ccc1NC(=S)NC(=O)Cc1ccccc1	-0.49	8.5*	2	-15	-1
SMILES	ROMK primary	KCC2 mod	MT stabilize HCS	bCat nuc transl	Redox H2O2 prof
CN(C(=O)CSc1ncnc2sccc12)c1c(N)n(Cc2ccccc2)c(=O)[nH]c1=O	/	-0.57	/	-5	/
N#CCCS(=O)(=O)c1nnnn1-c1ccccc1	-4.7*	/	4	-3	0
CCCCOc1ccccc1NC(=O)Cn1c(-c2nonc2N)nc2ccccc21	/	-1	27*	0	-1
CC(C)(C)NC(=O)Cn1c(SCC(=O)NCc2cccs2)nc2ccccc21	/	-1.2	6	-4	0
O=C(c1ccco1)N1CCN(C(=O)c2cc3c(=O)oc4ccccc4c3s2)CC1	/	-2.1	4	0	-1
CC(=O)O[C@H]1C(=O)[C@@]2(C)[C@H]([C@H](OC(=O)c3ccccc3)[C@]3(O)C[C@H](OC(=O)[C@H](O)C(NC(=O)c4ccccc4)c4ccccc4)C(C)=C1C3(C)C)[C@]1(OC(C)=O)CO[C@@H]1C[C@@H]2O (some centres not stated)	/	0.0077	/	69*	/
CCCC(c1nnnn1CS(=O)(=O)c1ccc(C)cc1)N1CCN(CC)CC1 (configuration not stated)	0.97	0.53	3	0	0
CC1=C(C#N)C(c2ccccc2)C2=C(N1)c1ccccc1C2=O (configuration not stated)	0.09	-2.5	24*	-4	1
O=C(CSc1nnc(CNc2ccccc2)o1)N1CCc2ccccc21	/	-1	2	-3	2
CC(C)(C)NC(=O)CN(Cc1ccc2c(c1)OCO2)C(=O)CNC(=O)c1cccs1	0.3	/	6	0	-1
O=C(CCSc1nc(-c2ccco2)cc(C(F)(F)F)n1)NCCc1ccccc1	/	-3.1*	2	/	2
CCN=C1SC(CC(=O)NC(C)c2ccccc2)C(=O)N1CC (configuration not stated)	-0.098	0.17	3	1	-2
S=c1nc(-c2ccccc2)n(CCCn2ccnc2)c2c1CCCC2	/	0.93	3	-2	-2
C=CCNC(=O)c1ccc2c(=O)n(CCCN3CCCC3=O)c(=S)[nH]c2c1	-2.1	0.51	4	0	-1
CCN(CC)c1ccc(-c2nn3c(-c4ccccc4OC)nnc3s2)cc1	3.9*	-1.4	21	/	0
Cc1ccc(NC(=S)c2nc3ccccc3[nH]2)cc1	/	33*	2	9	-4
CC(C)(C)n1nc2c(c1NC(=O)c1cc3ccccc3o1)CS(=O)(=O)C2	1.1	-0.9	3	0	0
COc1cc(/C=C2\SC(=N)N(c3ccc(F)cc3)C2=O)ccc1O	0.16	-1	10*	2	-1
Oc1csc(Cc2nc(-c3ccccc3F)cs2)n1	0.011	0.89	6	1	0
Cc1ccccc1C(=O)Nc1nc(=S)ss1	/	11*	2	1	2
c1ccc(Cc2nnc(-c3ccccc3)o2)cc1	/	14*	3	/	1
CC(C)CC(=O)Nc1cccc(C(=O)Nc2ccccc2C(=O)O)c1	-0.35	/	2	-5	0
O=C(NC(=S)Nc1ccccc1N1CCCCC1)c1ccco1	/	20*	3	-1	1
C/C(=N/NC(=O)c1cc2ccccc2cc1O)C1C(=O)c2ccccc2C1=O	4.8*	-2.8*	1	/	0
COc1ccc(-c2nc(NC(=O)C3CC(=O)N(c4ccc5c(c4)OCCO5)C3)sc2C)cc1 (configuration not stated)	1.5	0.31	11*	/	0
Cc1ccccc1NC(=O)c1sc(NC(=O)COc2ccccc2)c(C#N)c1C	/	-1.5	2	10	0
CCOC(=O)C1=C(O)c2ccccc2C(=O)/C1=C\c1ccc(C)cc1	/	3.3*	3	-1	0
CNC(=S)N1N=C(c2ccc(C)cc2)CC1c1cc(OC)ccc1OC (configuration not stated)	1.5	-0.067	12*	1	0
